Measured values as given in PubChem BioAssay AID623894 (Johns Hopkins Ion Channel Center, 2012).
Several values for one entry are separate records, joined by “and”; a condition that tells them apart may be missing. Equal values may be shown once. Activity calls are given as the source filed them.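 The calls were made as follows: active = peak inhibition above 30% of the KCNK3 potassium channel at some dose, plus a fitted dose response curve; inactive = no inhibition at any dose, or no fitted curve.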

molecular target: Potassium channel subfamily K member 3 (Rattus norvegicus) (UniProt O54912); test: rat KCNK3 off-target channel block – cell-based, FluxOR thallium flux, CRC set 3, selectivity assay for KCNK9 inhibitor project, SAR follow-up (AID 623894); details: KCNK3-expressing cell line, FluxOR thallium flux fluorescence
Procedure, shortened: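 Test system: tetracycline-induced KCNK3 CHO cells; Incubation: dye loading 90 min, compound exposure 20 min, room temperature, dark; Signal: kinetic thallium-flux fluorescence with FluxOR dye, 110 s post-stimulus.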

Potassium channel subfamily K member 3 (Rattus norvegicus), sequence (O54912 whole entry, looked up): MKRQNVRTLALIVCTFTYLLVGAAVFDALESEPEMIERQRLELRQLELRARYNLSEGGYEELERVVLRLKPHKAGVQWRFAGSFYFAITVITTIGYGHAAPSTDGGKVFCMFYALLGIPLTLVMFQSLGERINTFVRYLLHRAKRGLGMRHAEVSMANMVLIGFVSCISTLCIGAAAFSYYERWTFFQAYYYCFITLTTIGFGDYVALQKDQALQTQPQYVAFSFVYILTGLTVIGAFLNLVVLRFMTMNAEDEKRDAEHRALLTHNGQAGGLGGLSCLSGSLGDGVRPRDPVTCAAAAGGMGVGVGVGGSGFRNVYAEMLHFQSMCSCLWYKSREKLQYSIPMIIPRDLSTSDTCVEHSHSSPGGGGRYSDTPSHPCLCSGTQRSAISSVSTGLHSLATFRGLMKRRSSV

Row | IC50 | SMILES
1 | 6030 nM | C[C@H](C1CCCCC1)n1c(-c2ccsc2)n[nH]c1=S
2 | 24800 nM | CC(C1CC2CCC1C2)n1c(SCC(=O)N2CCN(C)CC2)nnc1-c1ccco1 (configuration not stated)
3 | 1170 nM | CC([C@@H]1CC2CC[C@H]1C2)n1c(-c2ccsc2)n[nH]c1=S (some centres not stated)
4 | 1100 nM | COc1cccc(-c2n[nH]c(=S)n2[C@H](C)[C@@H]2CC3CC[C@H]2C3)c1
5 | 201 nM | COc1ccc(CC(=O)NCc2ccccc2-c2ccccc2C(=O)NCc2ccc(F)cc2F)cc1
6 | 893 nM | COc1cccc(CCSc2nnc(-c3ccco3)n2C(C)C2CC3CCC2C3)c1 (configuration not stated)
7 | 5880 nM | C[C@H](C1CCCCC1)n1c(-c2ccccc2F)n[nH]c1=S
8 | 30300 nM | COc1ccc(NC(=O)CSc2nnc(-c3ccco3)n2C(C)C2CC3CCC2C3)cc1OC (configuration not stated)
9 | 1860 nM | CC(C1CC2CCC1C2)n1c(SCCc2ccccn2)nnc1-c1ccco1 (configuration not stated)
10 | 322 nM | COc1ccc(C(=O)CCSc2nnc(-c3ccco3)n2C(C)C2CC3CCC2C3)cc1OC (configuration not stated)
11 | 1660 nM | CC(C1CC2CCC1C2)n1c(SCCc2cccc(O)c2)nnc1-c1ccco1 (configuration not stated)
12 | 10700 nM | CC(C1C[C@H]2CCC1C2)n1c(-c2ccsc2)n[nH]c1=S (some centres not stated)
13 | 12400 nM | COc1cccc(-c2n[nH]c(=S)n2[C@H](C)C2CCCCC2)c1
14 | 818 nM and 6590 nM | C[C@@H]([C@@H]1CC2CC[C@H]1C2)n1c(-c2ccco2)n[nH]c1=S
15 | 159 nM | C[C@H]([C@@H]1CC2CC[C@H]1C2)n1c(-c2ccco2)n[nH]c1=S
16 | 4720 nM | CC(C1CC2CCC1C2)n1c(-c2ccco2)nn(CCc2ccncc2)c1=S (configuration not stated)
17 | 2190 nM | COc1ccc(CSc2nnc(-c3ccco3)n2C(C)C2CC3CCC2C3)cc1OC (configuration not stated)
18 | 121 nM | C[C@H]([C@@H]1CC2CC[C@H]1C2)n1c(-c2ccccc2F)n[nH]c1=S
19 | 1740 nM | COc1cccc(-c2nnc(SSc3nnc(-c4cccc(OC)c4)n3C(C)C3CC4CCC3C4)n2C(C)C2CC3CCC2C3)c1 (configuration not stated)

same assay, conditions: KCNK3-expressing cell line, FluxOR thallium flux fluorescence; at 30 µM (top of the series)

Row | flux ratio, lower = inhibition | SMILES
20 | inactive | CC(C1CCN(C)CC1)n1c(-c2ccco2)n[nH]c1=S (configuration not stated)
21 | inactive | CC(C1CC2CCC1C2)n1c(N)nnc1-c1ccco1 (configuration not stated)
22 | inactive | CC(C1CC2CCC1C2)n1c(SCCN2CCOCC2)nnc1-c1ccco1 (configuration not stated)
